Target: Prothrombin (Homo sapiens, UniProt P00734)
Test: Inhibition of human alpha-thrombin assessed as spectrozyme TH hydrolysis after 10 mins by spectrophotometric analysis
In short: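 Human α-thrombin (~5 nM initial) preincubated 10 min with inhibitor (4 μg/ml to 5 mg/ml stocks) at 25 °C. Buffer: 20 mM Tris-HCl pH 7.4, 100 mM NaCl, 2.5 mM CaCl2, 0.1% PEG 8000. Fractional residual activity fitted to logistic equation (Hill slope fixed at 1) for IC50 and efficacy ΔY.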

## CCOC(=O)c1c(C)oc2cc(OC(=O)N3CCOCC3)c(OS(=O)(=O)O)cc12
  IC50: > 2500 µM

— BindingDB's records for doi:10.1021/jm2005767 (Virginia Commonwealth University, 2011)
